Calls of active or inactive are those of the source. The rule behind the calls is not given here.
Tests used:
[1] = target: T1, DNA topoisomerase 1 (Homo sapiens) (UniProt P11387); assay: Inhibition of Top1 (unknown origin)-mediated relaxation of pBR322 DNA at 2.5 uM incubated for 30 mins by ethidium bromide staining-based gel electrophoresis assay
T1 sequence (whole entry): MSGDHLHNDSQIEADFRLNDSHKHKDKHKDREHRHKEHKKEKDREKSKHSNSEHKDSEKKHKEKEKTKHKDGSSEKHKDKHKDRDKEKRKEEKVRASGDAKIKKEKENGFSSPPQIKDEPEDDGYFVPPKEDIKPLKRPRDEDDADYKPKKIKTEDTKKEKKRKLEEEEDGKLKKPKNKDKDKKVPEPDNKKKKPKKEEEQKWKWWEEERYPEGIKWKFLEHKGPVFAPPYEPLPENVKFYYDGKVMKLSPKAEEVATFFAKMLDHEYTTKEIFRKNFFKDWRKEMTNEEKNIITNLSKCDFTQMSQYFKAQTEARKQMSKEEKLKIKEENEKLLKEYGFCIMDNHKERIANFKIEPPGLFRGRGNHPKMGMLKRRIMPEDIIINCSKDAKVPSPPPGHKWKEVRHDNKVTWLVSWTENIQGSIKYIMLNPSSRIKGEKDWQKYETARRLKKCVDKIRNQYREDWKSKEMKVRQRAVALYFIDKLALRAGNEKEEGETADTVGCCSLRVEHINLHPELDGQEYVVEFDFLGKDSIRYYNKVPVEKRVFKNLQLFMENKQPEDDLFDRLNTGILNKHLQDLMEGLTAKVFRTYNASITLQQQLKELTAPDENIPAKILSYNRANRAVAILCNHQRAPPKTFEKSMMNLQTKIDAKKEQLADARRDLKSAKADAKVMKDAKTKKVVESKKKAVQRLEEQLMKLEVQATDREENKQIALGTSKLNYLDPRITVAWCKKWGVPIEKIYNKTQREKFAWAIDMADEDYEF
Outline: (§1)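 Supercoiled pBR322 plasmid treated with Top1 without drug or with compound at 0.5, 2.5 or 10 µM; camptothecin as reference; relaxation assessed by gel electrophoresis.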

[2] = target: T2, NAD-dependent protein deacetylase sirtuin-1 (Homo sapiens) (UniProt Q96EB6); assay: Inhibition of human recombinant SIRT1 deacetylase activity using Arg-His-Lys-Lys(epsilon-acetyl)-AMC as substrate incubated for 45 mins by fluorescence analysis
T2 sequence (whole entry): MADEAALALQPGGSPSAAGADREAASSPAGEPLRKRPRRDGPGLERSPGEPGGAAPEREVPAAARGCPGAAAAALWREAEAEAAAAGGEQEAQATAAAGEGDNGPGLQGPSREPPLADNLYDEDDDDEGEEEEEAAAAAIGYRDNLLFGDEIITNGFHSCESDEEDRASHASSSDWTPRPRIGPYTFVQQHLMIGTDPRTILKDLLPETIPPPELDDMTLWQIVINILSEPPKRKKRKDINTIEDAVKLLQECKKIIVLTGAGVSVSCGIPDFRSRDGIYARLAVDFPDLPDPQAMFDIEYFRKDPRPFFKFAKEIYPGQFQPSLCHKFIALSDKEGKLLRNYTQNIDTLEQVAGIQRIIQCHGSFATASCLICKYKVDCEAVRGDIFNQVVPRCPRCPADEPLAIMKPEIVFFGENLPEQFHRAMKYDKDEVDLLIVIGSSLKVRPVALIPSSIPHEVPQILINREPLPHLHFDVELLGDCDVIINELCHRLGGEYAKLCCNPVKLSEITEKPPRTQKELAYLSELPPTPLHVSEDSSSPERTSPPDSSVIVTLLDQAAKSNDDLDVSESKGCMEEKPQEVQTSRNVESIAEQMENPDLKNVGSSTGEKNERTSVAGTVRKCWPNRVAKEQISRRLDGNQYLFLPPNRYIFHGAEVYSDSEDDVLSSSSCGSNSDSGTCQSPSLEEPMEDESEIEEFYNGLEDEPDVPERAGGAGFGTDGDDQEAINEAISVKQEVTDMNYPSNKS

L1210 = assay: Antiproliferative activity against mouse L1210 cells after 72 hrs by MTT assay; settings: L1210, 72 h
[3] = Antiproliferative activity against human HCT116 cells after 72 hrs by MTT assay; assay type: functional, cell-based; settings: HCT-116, 72 h
CCRF-CEM = assay: Antiproliferative activity against human CEM cells after 72 hrs by MTT assay; assay type: functional, cell-based
HeLa = assay: Antiproliferative activity against human HeLa cells after 72 hrs by MTT assay; assay type: functional, cell-based
K562 [4] = assay: Resistance index, ratio of IC50 for human K562/4 cells to IC50 for human K562 cells; assay type: functional
[5] = Antiproliferative activity against human K562/4 cells after 72 hrs by MTT assay; assay type: functional, cell-based; settings: K562/4, 72 h
[6] = target: T1, DNA topoisomerase 1 (Homo sapiens); assay: Inhibition of Top1 (unknown origin)-mediated relaxation of pBR322 DNA at 0.5 to 10 uM incubated for 30 mins by ethidium bromide staining-based gel electrophoresis assay; outline: as §1
AGS [7] = assay: Induction of apoptosis in human AGS cells assessed as late apoptotic cells at 10 uM after 24 hrs by annexin V-FITC staining-based flow cytometric analysis (Rvb=5.5%); assay type: functional
Outline: (§2)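 AGS cells exposed to compound for 24 h; Annexin V-FITC staining and flow cytometry used to give percentage of apoptotic cells; mean ± S.E. from at least three independent experiments.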

K562 [8] = assay: Antiproliferative activity against human K562 cells after 72 hrs by MTT assay; assay type: functional, cell-based; settings: K562, 72 h
AGS [9] = assay: Downregulation of tNOX protein level in human AGS cells at 1 and 5 uM after 24 hrs by Western blot analysis; assay type: functional, cell-based
AGS [10] = assay: Induction of apoptosis in human AGS cells assessed as necrotic cells at 10 uM after 24 hrs by annexin V-FITC staining-based flow cytometric analysis (Rvb=1.1%); assay type: functional
AGS [11] = assay: Upregulation of phosphorylated p53 level in human AGS cells at 1 and 5 uM after 24 hrs by Western blot analysis; assay type: functional, cell-based
[12] = target: T2, NAD-dependent protein deacetylase sirtuin-1 (Homo sapiens); assay: Inhibition of human recombinant SIRT1 deacetylase activity using Arg-His-Lys-Lys(epsilon-acetyl)-AMC as substrate at 5 uM incubated for 45 mins by fluorescence analysis
AGS [13] = assay: Induction of apoptosis in human AGS cells assessed as early apoptotic cells at 10 uM after 24 hrs by annexin V-FITC staining-based flow cytometric analysis (Rvb=9.8%); assay type: functional; outline: as §2
AGS [14] = assay: Downregulation of Bid protein level in human AGS cells after 24 hrs by Western blot analysis; assay type: functional, cell-based
AGS [15] = assay: Induction of apoptosis in human AGS cells assessed as viable cells at 10 uM after 24 hrs by annexin V-FITC staining-based flow cytometric analysis (Rvb=83.7%); assay type: functional; outline: as §2
AGS [16] = assay: Upregulation of caspase3-directed PARP cleavage in human AGS cells at 1 to 5 uM after 24 hrs by Western blot analysis; assay type: functional, cell-based
AGS [17] = assay: Induction of apoptosis in human AGS cells after 24 hrs by annexin V-FITC staining-based flow cytometric analysis; assay type: functional, cell-based; outline: as §2
[18] = Drug uptake in human K562/4 cells at 3 uM incubated for 2 hrs in presence of verapamil by flow cytometric analysis; assay type: ADME, cell-based; settings: k562/4, 2 h
Outline: (§3)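 K562 and K562/4 cells incubated 2 h with 3 µM compound; uptake measured by flow cytometry as ratios (arbitrary units) of mean fluorescence channels of the histograms; verapamil (10 µM), a Pgp transport blocker, added 30 min before compound where used.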

AGS [19] = assay: Upregulation of acetylated p53 level in human AGS cells at 1 and 5 uM after 24 hrs by Western blot analysis; assay type: functional, cell-based
AGS [20] = assay: Induction of apoptosis in human AGS cells assessed as change in mitochondrial transmembrane potential incubated for 1.5 hrs by DiOC6(3) dye-based flow cytometric analysis; assay type: functional, cell-based
AGS [21] = assay: Upregulation of caspase3-directed PARP cleavage in human AGS cells at 5 uM after 24 hrs by Western blot analysis; assay type: functional, cell-based
AGS [22] = assay: Downregulation of SIRT1 protein level in human AGS cells at 1 and 5 uM after 24 after 24 hrs by Western blot analysis; assay type: functional, cell-based
AGS [23] = assay: Downregulation of tNOX protein level in human AGS cells at 0.1 to 0.5 uM after 24 hrs by Western blot analysis; assay type: functional, cell-based
K562 [24] = assay: Drug uptake in human K562 cells at 3 uM incubated for 2 hrs in presence of verapamil by flow cytometric analysis; assay type: ADME, cell-based; settings: k562, 2 h; outline: as §3
[25] = Drug uptake in human K562/4 cells at 3 uM incubated for 2 hrs by flow cytometric analysis; assay type: ADME, cell-based; settings: k562/4, 2 h; outline: as §3
Calf thymus DNA = assay: Binding affinity to calf thymus double stranded DNA by spectrophotometric titration method; assay type: nucleic-acid assay; settings: Bos taurus
Outline: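 Absorption spectra of compound recorded while double-stranded DNA concentration was increased (spectrophotometric titration); extinction at absorption maxima 540 and 585 nm and band shift followed.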

AGS [26] = assay: Upregulation of total p53 level in human AGS cells at 1 and 5 uM after 24 hrs by Western blot analysis; assay type: cell-based
[27] = target: T1, DNA topoisomerase 1 (Homo sapiens); assay: Inhibition of Top1 (unknown origin)-mediated relaxation of pBR322 DNA at 0.5 uM incubated for 30 mins by ethidium bromide staining-based gel electrophoresis assay; outline: as §1

SMILES | IC50 (L1210) [nM] | IC50 [3] [nM] | IC50 (CCRF-CEM) [nM] | IC50 (HeLa) [nM] | Ratio IC50 (K562 [4]) | IC50 [5] [nM] | IC50 (K562 [8]) [nM] | Activity (AGS [11]) | Activity (AGS [14]) | Activity (AGS [17]) | Activity (AGS [19]) | Activity (AGS [21]) | Activity (AGS [22]) | Activity (AGS [23]) | further results
N=C(N)NCCNc1c2c(c(NCCNC(=N)N)c3sccc13)C(=O)c1ccccc1C2=O |  |  |  |  |  |  |  |  |  |  |  |  |  |  | inhibition [1]: Active
NC(=O)c1cccnc1 |  |  |  |  |  |  |  |  |  |  |  |  |  |  | inhibition [2]: Active
NCCNC(=O)c1cc2c(NCCN)c3c(c(NCCN)c2o1)C(=O)c1ccccc1C3=O | 26400 | 6520 | 105000 | 83800 |  |  |  |  |  |  |  |  |  |  | 
CNCCNc1c2c(c(NCCNC)c3oc(C)cc13)C(=O)c1ccccc1C2=O |  | 1600 |  | 190 | 35.5 | 4260 |  |  |  |  |  |  |  |  | 
Cc1cc2c(NCCNC(=N)N)c3c(c(NCCNC(=N)N)c2o1)C(=O)c1ccccc1C3=O |  |  |  |  |  |  |  |  |  |  |  |  |  |  | inhibition [1]: Active
CN1CCN(C(=O)c2cc3c(NCCN)c4c(c(NCCN)c3o2)C(=O)c2ccccc2C4=O)CC1 | 26100 | 3100 | 25000 | 61300 | >4 | > 100000 | 25200 | Active | Active | inactive |  |  |  |  | inhibition [6]: inactive; Activity (AGS [7]): inactive; Activity (AGS [9]): inactive; Activity (AGS [10]): inactive; inhibition [12]: inactive; Activity (AGS [13]): inactive; Activity (AGS [15]): inactive; Activity (AGS [16]): inactive
O=C1c2ccccc2C(=O)c2c1c(NCCNCCO)c1ccoc1c2NCCNCCO | 140 | 220 | 430 | 460 | 89.09 | 9800 | 110 | Active | Active | Dose-dependent effect | Active | Active | Active | Active | Drug uptake [18]: Active; Activity (AGS [20]): Active
COc1cccc2c1C(=O)c1c(O)c3c(c(O)c1C2=O)C[C@@](O)(C(=O)CO)C[C@@H]3O[C@H]1C[C@H](N)[C@H](O)[C@H](C)O1 [DOXORUBICIN] | 370 | 110 | 60 |  |  | 9750 | 120 |  |  |  |  |  |  | Active | Drug uptake (K562 [24]): Active; Drug uptake [18]: Not Active; Drug uptake [25]: Not Active
O=C1c2c(O)ccc(O)c2C(=O)c2c(NCCNCCO)ccc(NCCNCCO)c21 |  |  |  |  |  |  |  |  |  |  |  |  |  |  | Ka (Calf thymus DNA): 1 ×10⁶ /M
NCCCNc1c2c(c(NCCCN)c3occc13)C(=O)c1ccccc1C2=O | 730 | 410 | 890 | 870 |  |  |  |  |  |  |  |  |  |  | 
NCCNc1c2c(c(NCCN)c3occc13)C(=O)c1ccccc1C2=O | 300 | 110 | 750 | 550 | 1.36 | 150 | 110 | Active | Active | Dose-dependent effect | Active | Active | Active | Active | inhibition [12]: Active; Activity (AGS [20]): Active
CN(C)CCNc1c2c(c(NCCN(C)C)c3occc13)C(=O)c1ccccc1C2=O | 230 | 150 | 340 | 390 | 1.75 | 210 | 120 | Active | Active | Dose-dependent effect | Active | Active | Active | Active | Activity (AGS [20]): Active
CN1CCN(C(=O)c2cc3c(NCCNC(=N)N)c4c(c(NCCNC(=N)N)c3o2)C(=O)c2ccccc2C4=O)CC1 | 79300 | 4500 | 97700 | 38400 | >2 | > 100000 | 49500 | inactive | inactive | inactive | inactive | inactive | inactive |  | Activity (AGS [7]): inactive; Activity (AGS [9]): inactive; Activity (AGS [10]): inactive; inhibition [1]: Active; Activity (AGS [13]): inactive; Activity (AGS [15]): inactive; Activity (AGS [26]): Not Active; inhibition [27]: Active
